Only some compounds are listed: those with a hit (about 3% of all), similar ones and a draw of the others.
HSF1 activator: increases HSF-1 driven luciferase reporter signal; 300,000 tested, 1.7% active; AID 504408; activation, % at 9 µM; NIH3T3-HGL HSF-1 luciferase reporter, MG132, 8 h; 100% = twice DMSO control signal;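 active = mean replicate activation of at least 50% with a set share of replicates each reaching 50%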;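 note: 0% = median of the neutral control wells and 100% = twice that signal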
N-glyco inh: N-linked glycosylation inhibition; D54 ERlucT glycosylation luciferase reporter, 24 h; percent of 100 nM tunicamycin response; reporter increase, % at 12.5 µM; 360,000 tested, 0.23% active; AID 588692;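 active = mean luciferase reporter signal, scaled so untreated is 0 and the glycosylation-blocking control 100, at or above a set limit in every replicate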;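 note: luciferase carries N-glycosylation sites so blocking glycosylation raises the light; 0% = median of neutral control wells and 100% = median of 100 nM tunicamycin wells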
PfHsp90 set2: reduces growth (ATP signal) of yeast expressing P. falciparum Hsp90; 310,000 tested, 0.32% active; inhibition, % at 9.4 µM; AID 504621; S. cerevisiae expressing PfHsp90, BacTiter-Glo ATP, 48 h; yeast lacking PDR1 and PDR3 efflux regulators;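 active = every replicate shows inhibition above about 80%, whatever the replicate mean, limit read from the data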;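 note: 0% = DMSO neutral controls and 100% = 20 µM radicicol positive controls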
CaV13 FRET inh: Disruptors of the CACNA1D IQ motif to Ca2+-dependent inactivation inhibitor domain association, primary screening, Förster resonance energy transfer in intact living … | HEK cells, CFP/YFP FRET ICDI-IQ, plate reader, 10 min; percent FRET-ratio fall versus neutral wells | inhibition, % at 12.3 µM | 340,000 tested, 0.098% active | AID 743397;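 active = mean replicate inhibition of at least 30% and at least 1% of replicates passing that level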;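 note: 0% = median of the neutral control wells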
PvdQ inh: blocks Pseudomonas aeruginosa PvdQ acylase activity | purified PvdQ acylase, fluorescence plate reader | inhibition, % at 10 µM | 340,000 tested, 0.063% active | AID 488965; in the data active = inhibition above about 30%, passing the limit was not always enough;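 note: 0% = vehicle neutral wells and 100% = reference inhibitor wells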
T cruzi repl: T. cruzi replication inhibition; T. cruzi beta-gal in NIH3T3, luminescence, 90 h; inhibition, % (no concentration beside the values); 300,000 tested, 1.4% active; AID 1885;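 active = mean inhibition across valid replicates above about 55%, limit read from the data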;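 note: signal also drops with host cell toxicity which is not excluded here; 0% = plate median of DMSO wells and 100% = zero luminescence signal; higher percent means less beta-gal luminescence so fewer parasites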
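System: Mouse NIH/3T3 fibroblasts infected with β-gal-expressing T. cruzi Tulahuen C4 | Quantity: NIH/3T3 cells, 5,000 per well | Reagent: 5000 reporter trypomastigotes per well | Dosing: Compound pinned at 50 nL/well, DMSO | Schedule: 3 h host attachment, then at least 90 h co-culture | Detection: GalScreen luminescence, 60 min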
* hit, by the source's call; · = not tested or not shown.

SMILES | HSF1 activator | N-glyco inh | PfHsp90 set2 | CaV13 FRET inh | PvdQ inh | T cruzi repl
O=C1CC2(CCCC2)C(=O)N1CN1CCN(S(=O)(=O)c2cc(F)ccc2F)CC1 | · | 1 | · | -5 | · | ·
Clc1ccc(COn2c(-c3ccccc3)nc3ccccc32)cc1 | 16 | -3 | 6 | -6 | 1 | 24
Clc1ccc(C2[C@H]3CN(Cc4cccnc4)[C@H](c4ccccc4)C34CC2(c2ccccc2)C4)cn1 (some centres undefined) | 10 | -7 | · | -10 | -9 | 56*
CCc1cc2c(=O)c(-c3nc4ccccc4[nH]3)coc2c(CN2CCCCC2)c1O | 14 | 0 | -32 | -15 | -4 | -9
CC(C)N1CCC2(CC1)N=C(c1ccc3c(c1)OCO3)CC(c1cc(Cl)ccc1O)N2 (centres undefined) | 31 | 15 | 120* | -4 | -7 | 6
COc1ccc(-c2ccc(C(=O)Nc3cc(OC)c(OC)c(OC)c3)c3occc23)c(C)c1 | · | -2 | · | -9 | · | ·
CC(C)(C)C(C(=O)NCc1ccccc1)N1CCN(CCN2CCOCC2)CC1 (centres undefined) | · | · | · | -4 | · | ·
COc1ccc(C2NC(=S)NC3=C2CCCC3=C2SCCS2)cc1 (centres undefined) | -60 | 593* | 9 | -7 | 10 | 11
O=C(OCn1ncc(Br)c(Br)c1=O)c1ccc(F)cc1 | -95 | -19 | 99* | · | -9 | 51
CC1(C)CC(=O)C2=C(C1)OC(N)=C(C#N)[C@@H]2c1ccccc1[N+](=O)[O-] | 3 | 1 | 7 | 179* | -10 | -26
OC(COC(c1ccccc1)c1ccccc1)CN1CCc2ccccc2C1 (centres undefined) | -8 | -3 | 1 | -25 | -2 | 2
C#CC[N+](C)(C)CCCCCCCCCC | -16 | 40* | -20 | -6 | -13 | 28
CN1CCC(OC(=O)c2ccc(Br)cc2)CC1 | -6 | -3 | -9 | · | -11 | 62*
O=C(CC1CCCC1)N[C@H](C(=O)N1CCC[C@H]1C(=O)NC1CCCC1)C1CCCCC1 | · | · | · | -4 | · | ·
COc1ccc(/C=C/C(=O)c2ccc(O)cc2)cc1COc1ccc(F)cc1 | 83* | 7 | -75 | -8 | -5 | -4
CCOC(=O)c1csc(COc2ccc(OC)cc2)n1 | 64* | -1 | -2 | -5 | -8 | 3
Cc1cc(C(=O)N2CCCC2(C)C(=O)NCC(C)C)nn1C(C)(C)C (centres undefined) | · | 2 | · | -10 | · | ·
CC(C)N1CCc2c(sc(NC(=O)c3ccc([N+](=O)[O-])o3)c2C(N)=O)C1 | 110* | -24 | 14 | -4 | -16 | 20
O=S(=O)(Cc1ccccc1)NCC1CCCN(Cc2ccc3nonc3c2)C1 (centres undefined) | 25 | 1 | -4 | -1 | -11 | 46
COc1ccccc1CN1Cc2ccccc2Oc2ccccc2S1(=O)=O | · | · | · | -5 | · | ·
O=C(/C=C/[C@H]1O[C@@H](n2cnc3c(NC(=O)c4ccccc4)ncnc32)[C@H](O)[C@@H]1O)NCCCN1CCCC1=O | · | 2 | · | -5 | · | ·
COC(=O)[C@]12C[C@H](CC(=O)N3CCOCC3)C(=O)N(CCC3=CCCCC3)C1=C[C@H](COCc1ccccc1)O[C@@H]2C | · | · | · | -8 | · | ·
O=C(Cc1cn(Cc2cccc(Cl)c2)c2ccccc12)N1CCCCCC1 | 15 | -6 | -10 | -3 | 5 | 59*
Cc1ccnc(NC(=O)Cc2ccc(-c3ccccc3)cc2)c1 | 78* | -5 | -42 | -6 | -14 | 16
CC1(c2nnnn2-c2ccc3c(c2)OCCO3)CCC(=O)N1CCOc1ccccc1 (centres undefined) | · | · | · | -11 | · | ·
SMILES | HSF1 activator | N-glyco inh | PfHsp90 set2 | CaV13 FRET inh | PvdQ inh | T cruzi repl
COc1ccc(C(=O)NNC(=O)c2ccc3ccccc3c2)cc1 | · | 1 | · | -5 | -18 | ·
Cc1nn(C(C)C)c(C)c1CN1CCCC(CCC(=O)NCc2ccccc2F)C1 (centres undefined) | 5 | -1 | 9 | 7 | -7 | 58*
O=C(c1ccc(-c2ccc(Cl)cc2Cl)o1)N1CCOCC1 | 60* | -4 | -4 | -3 | -17 | 3
Cc1c(COC(=O)NC(C)C)c(COC(=O)NC(C)C)c2n1CS(=O)(=O)C2 | · | · | · | -3 | · | ·
Cc1ccc(/C=N/Nc2cc(C)nc(N3CCOCC3)n2)cc1 | 3 | -1 | 2 | 0 | -1 | -6
O=Nc1ccccn1 | · | · | · | -8 | · | ·
COc1ccc2c(c1)[C@H]1[C@H](CO2)[C@H](c2ccccc2)[C@]2(C)C(=O)Nc3cc(F)ccc3C(=O)N12 | · | 41* | 3 | -10 | -14 | ·
CCC(C)[C@H]1CNC(=O)C(=O)N1CC1CCCCC1 (some centres undefined) | · | · | · | -9 | · | ·
Clc1ccc(C2=CC(c3ccco3)n3ncnc3N2)cc1 (centres undefined) | -2 | 1 | -4 | -24 | -3 | 5
Oc1c(CNc2ccccc2)cc(COCc2ccccc2)c2cccnc12 | · | -2 | -65 | -5 | 5 | ·
O=C(Nc1ccc2oc(-c3cccnc3)nc2c1)c1ccc([N+](=O)[O-])o1 | -8 | 35* | -108 | -16 | -7 | 29
COc1ccc2c(c1)c(CC(=O)Nc1ccc(C)cc1)c(C)n2C(=O)c1ccc(Cl)cc1 | 26 | 0 | 2 | -5 | -7 | 56*
N/C(Cc1nc(-c2ccc(Br)cc2)cs1)=N\O | 55* | 2 | 17 | -5 | -16 | 49
COc1ccc(CN(C)C[C@@H]2OCCCC[C@H](C)Oc3ccc(NC(=O)Nc4ccc(F)cc4)cc3C(=O)N([C@H](C)CO)C[C@H]2C)cc1 | · | -8 | · | · | · | ·
O=c1[nH]c(=S)c2[nH]c(=S)n(-c3ccccc3)c2[nH]1 | · | 0 | -7 | -11 | 9 | ·
CCOc1cc(OCC)cc(C(=O)N2CCC[C@H]2C(=O)N2CCC[C@H]2C(=O)N(C)Cc2ccccc2)c1 | · | · | · | -5 | · | ·
O=S(=O)(c1cccs1)N1CCCc2nc(-c3ccccc3)ccc21 | · | · | · | -6 | · | ·
O=C(c1cccs1)c1no[n+]([O-])c1C(=O)c1cccs1 | -4 | 23 | 105* | · | -4 | 62*
N#C/C(=C\c1ccccc1[N+](=O)[O-])c1nc(C2CC2)cs1 | 51* | -5 | -56 | -4 | 2 | 10
Oc1[nH]c2ccccc2c1N=Nc1ccccc1Cl | -56 | 0 | -52 | -12 | -6 | ·

Bioassay records as filed in PubChem.
